This note sets out measurements from the RNAGym collection of RNA variant scans (doi:10.1126/science.aae0568).

To fix the notation:
B1: tRNA (parent)
chain: GUUCCGUUGGCGUAAUGGUAACGCGUCUCCCUCCUAAGGAGAAGACUGCGGGUUCGAGUCCCGUACGGAACG

This sample holds only a part of the variants without activity.

In the data set the parent is B1. Kind of data set: yeast fitness relative to wild type (ratio to wild type); higher = fitter; tRNA-Arg(CCU), competitive growth, 37 C, YPD. In short, it runs like this: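 A pool of Saccharomyces cerevisiae strains, each with a tRNA-Arg(CCU) gene variant at the native genomic locus, was competed in YPD at 37°C for 24 hours across six parallel replicates. The variants had been chemically synthesised at a 3% per-site mutation rate over 69 sites, and gene amplicons before and after competition were read by 100-nucleotide paired-end sequencing. Darwinian fitness relative to wild type rested on changes in genotype frequencies. Genotypes required ≥ 100 starting reads, and estimates < 0.5 were set to 0.5.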
On to GUUCCGUUGGCGUAAUGGUAAUGCGUCUCCCUCCUAAGGAGAAGACUGCGGGUUCGAGUCCGGUACGGAACG, for which the yeast fitness amounted to 0.778.

Consider GUUCCGUUGGCGUAAUGGUAAUGCGUCUCCCUCCUAAGGAGAAGACUGCGGGUUCGAGUCCAGUACGGAACG, for which the yeast fitness is 0.856.

Consider GUUCCGUUGGCGUAAUGGUAAUGCGUCUCCCUCCUAAGGAGAAGACUGCGGGUUCGAGUCCUGUACGGAACG, for which the yeast fitness was 0.867.

Take GUUCCGUUGGCGUAAUGGUAAUACGUCUCCCUCCUAAGGAGAAGACUGCGGGUUCGAGUCCCGUAGAGAACG: the yeast fitness is at most 0.5.

GUUCCGUUGGCGUAAUGGUAAUGCGUCUCCCUCCUAAGGAGAAGACUGCGGGUUCGAGUCCCGUAUGGUACG: the yeast fitness turned out to be 0.6.

For the variant GUUCCGUUGGCGUAAUGGUAAUGCGUCUCCCUCCUAAGCAGAAGACUGCGGGUUCGAGUCCUGUACGGAACG, the yeast fitness amounted to 0.51.

With GUUCCGUUGGCGUAAUGGUAAUCCGCCUCACUCCUAAGGAGAAGACUGCGGGUUCGAGUCCCGUACGGAACG, the yeast fitness amounted to 0.507.

GUUCCGUUGGCGUAAUGGUAAUGCGUCUCCCUCCUAAAGAGAAGACUGCGGGUUUGAGUCCCGUACGCAACG: the yeast fitness is at most 0.5.

As to GUUCCGUUGGCGUAAUGGUAAUGCGUCUCCCUCCUAAGGAGAAGACUGCGGGUUCGAGUUCCGUACAGAACG, the yeast fitness was found to be 0.643.

GUUCCGUUGGCGUAAUGGUAAUGCGUCUCCCUCCUAAAGCGAAGACUGCGGGUUCGAGUCCCGUACGGAACG: the yeast fitness is 0.541.

On to GUUCCGUUGGCGUAAUGGUAAUGCAUCUCCCUCCUAAGGAGCAGACUGGGGGUUCGAGACCCGUUCGGAACG, for which the yeast fitness was at most 0.5.

Consider GUUCCGUUGGCGUAAUGGUAAUCCGUCUCCCUCCUAAGGAGAAGACUGCGGGUUUGAGUGCCGUACGGACCG, for which the yeast fitness is at most 0.5.

GUUCCGUUGGCGUAAUGGUAAUGCAUCUCCCUCCUGAGGAGAAGACUGCGAGUUCGAGUCCCGUAUGGAACG: the yeast fitness is at most 0.5.

Take GUUCCGUUGGCGUAAUGGUAAUCAGUCUCCCUCCUAAGGAGAAGACUGUGGGUUCGAGUCCUGUACGGCACG: the yeast fitness was determined as 0.683.

As for GUUCCGUUGGCGUAAUGGUAAUGCGUCUCCCUCCUAAGGAGAAGACUGCGGGUUCGAGUCAUGUACGGAACG, the yeast fitness stood at 0.586.

Take GUUCCGUUGGCGUAAUGGUAAUGCGUCUCCCUCCUAAGGAGAAGACUGCGGGUUCGAGUCGCGUACGGGACG: the yeast fitness came out at 0.574.

With GUUCCGUUGGCGUAAUGGUAAUGCGUCUCCCUCCUAAGAAGAAGACUGCGGGUUCGAGUCCCGUACGGAACG, the yeast fitness is 0.693.

Regarding GUUCCGUUGGCGUAAUGGUAAUGCGUCUCCCUCCUAAGCAGAAGACUGCGGGUUCGAGUCCCGUACGGAACG, the yeast fitness was determined as 0.731.

For GUUCCGUUGGCGUAAUGGUAAUGCGUCUCCCUCCUAAGGAGAAGACUGCGGGUUCGAGUCCCGUAUGGAACG, the yeast fitness came out at 0.762.

On to GUUCCGUUGGCGUAAUGGUAAUGCGUCUCCCUCCUAAGGAGAAGACUGCGGGUUCGAGUCCCGUAAGGAACG, for which the yeast fitness came out at 0.716.

On to GUUCCGUUGGCGUAAUGGUAAUGCGUCUCCCUCCUAAGGAGAAGACUGCGGGUUCGAGUCACGUACGGAACG, for which the yeast fitness amounted to 0.612.

GUUCCGUUGGCGUAAUGGUAAUGCGUCUCCCUCCUAAGGAGAAGACUGCGGGUUCGAGUCGCGUACGGAACG: the yeast fitness was 0.586.

With GUUCCGUUGGCGUAAUGGUAAUGCGUCUCCCUCCUAAGGAGAAGACUGCGGGUUCGAGUUACCUUCGGAACG, the yeast fitness was at most 0.5.

Regarding GUUCCGUUGGCGUAAUGGUAAUGCAUCUCCCUCCUAAGGAAAAGAAUGCGGGUUCGAGUCCCGUACGGCACG, the yeast fitness turned out to be 0.599.

GUUCCGUUGGCGUAAUGGUAAUGCGUCUCCCUCCUAAGGAGAAGACUGCGGGUUCGAGUGCCGUACGGAGCG: the yeast fitness was at most 0.5.

Consider GUUCCGUUGGCGUAAUGGUAAUACGUCUCCCUCCUAAGGAGAAGACUGCGGGUUCGAGUCACGUACGGAACG, for which the yeast fitness came out at 0.58.

On to GUUCCGUUGGCGUAAUGGUAAUGCAUCUCCCUCCUAAGGACAAGACUGCGGGUGCGAGUCUCGUACGGAACG, for which the yeast fitness was at most 0.5.

On to GUUCCGUUGGCGUAAUGGUAAUACGUCUCCCUCCUAAGGAGAAGAUUGCGGGUUCGAGUCCCGUACGGAACG, for which the yeast fitness was at most 0.5.

With GUUCCGUUGGCGUAAUGGUAAUGCAUCUCCCUCCUAAGGAGAAGACUCCGGGUUCGGGUCCCGUACGGAACG, the yeast fitness was at most 0.5.

Consider GUUCCGUUGGCGUAAUGGUAAUGCAUCUCCCUCCUAAGGAGAGGACUGCGGGUACGAGUCCUGUACGGAACG, for which the yeast fitness is at most 0.5.

As for GUUCCGUUGGCGUAAUGGUAAUACGUCUCCCUCCUAAGGAGAAGACUGCGGGUUCGAGUCCCGUACGGAACG, the yeast fitness was 0.591.

For the variant GUUCCGUUGGCGUAAUGGUAAUCCGUCUCCCUCCUAAGGAGAAGACUGCGGGUUCGAGUCCCGUACGGAACG, the yeast fitness was 0.722.

Turning to GUUCCGUUGGCGUAAUGGUAAUGCGUCUCCCUCCUAAGGAAAAGACUGCGGGUUCGAGUCCCGUACGGAACG, the yeast fitness was 0.706.

As for GUUCCGUUGGCGUAAUGGUAAUGCGUCUCCCUCCUAAAGAGAAGACUGCGGGUUCGAGUCCCGUACCGAACG, the yeast fitness was at most 0.5.

For GUUCCGUUGGCGUAAUGGUAAUGCGUCUCCCUCCUAACGACAAGACUGCGGGUUCGAGUCCCGUGCGGAACG, the yeast fitness is at most 0.5.

With GUUCCGUUGGCGUAAUGGUAAUGCGUCUCCCUCCUAACGAGAAGACUGCGGGUUCGAGUCCCGUACGGAACG, the yeast fitness stood at 0.747.

Turning to GUUCCGUUGGCGUAAUGGUAAUGCAUCUCCCUUCUAAGGAGCAGACUGCGGGUUCGAGUCCCGUACGGAACG, the yeast fitness is at most 0.5.

As to GUUCCGUUGGCGUAAUGGUAAUGCGUCUCCCUCCUAAGGAAAAGACUGCGGGUUCGAGUCCCGUCCGGAACG, the yeast fitness was at most 0.5.
